Experimental data: ChEMBL document CHEMBL1148449, “Discovery, modeling, and human pharmacokinetics of N-(2-acetyl-4,6-dimethylphenyl)-3-(3,4-dimethylisoxazol-5-ylsulfamoyl)thiophene-2-carboxamide (TBC3711), a second generation, ETA selective, and orally bioavailable endothelin antagonist” (J Med Chem, 2004)
Where a SMILES comes first, the peptide text is derived from it. [ ]: non-standard residue; d: D form. The star is where a group is joined. Piperazinyl(4-Ph) = c1ccc(N2CCN(*)CC2)cc1; dGly(2-thienyl) = N[C@@H](C(=O)O)c1cccs1

Assays:
[1] = molecular target: Endothelin-1 receptor (Homo sapiens) (UniProt P25101); assay: Selectivity towards endothelin A receptor in human.
Endothelin-1 receptor [2] = molecular target: T1, Endothelin-1 receptor (Homo sapiens, UniProt P25101); assay: Displacement of [125I]ET-1 from Endothelin A receptor
T1 sequence (P25101 whole entry): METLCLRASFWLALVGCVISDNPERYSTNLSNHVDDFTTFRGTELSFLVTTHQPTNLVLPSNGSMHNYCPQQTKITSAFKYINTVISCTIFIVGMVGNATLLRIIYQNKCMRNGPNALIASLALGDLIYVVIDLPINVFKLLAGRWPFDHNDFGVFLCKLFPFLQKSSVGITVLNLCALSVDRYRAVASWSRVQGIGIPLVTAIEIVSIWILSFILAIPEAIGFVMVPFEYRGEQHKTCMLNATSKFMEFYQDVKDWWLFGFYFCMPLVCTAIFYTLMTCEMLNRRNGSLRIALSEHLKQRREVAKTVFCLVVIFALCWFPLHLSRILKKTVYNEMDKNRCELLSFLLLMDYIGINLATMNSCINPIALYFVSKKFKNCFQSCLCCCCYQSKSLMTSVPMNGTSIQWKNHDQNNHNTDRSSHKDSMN

[3] = Cmax in rat plasma after oral dose (50 mg/Kg); type: ADME, organism-based; design: dose 50 mg/Kg, route oral
Method in brief: (§1)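 Rats given 50 mg/kg orally. Plasma was separated at once by centrifugation and stored at -80 °C. Proteins were precipitated with acetonitrile and drug measured by HPLC to give Cmax, AUC and t1/2.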

[4] = Half life period was determined; type: ADME, organism-based; settings: rat, in vivo
Method in brief: as §1

[5] = Compound was evaluated for area under the curve expressed as (h*ug/ml); type: ADME, organism-based; design: concentration or dose not given beside the values; settings: rat, in vivo
Method in brief: as §1

[6] = molecular target: Endothelin receptor (Rattus norvegicus) (UniProt P26684+P21451); assay: Selectivity for endothelin A receptor over endothelin receptor B; type: protein assay
Chain of Endothelin receptor (Rattus norvegicus) (P21451 whole entry, looked up, one chain of several): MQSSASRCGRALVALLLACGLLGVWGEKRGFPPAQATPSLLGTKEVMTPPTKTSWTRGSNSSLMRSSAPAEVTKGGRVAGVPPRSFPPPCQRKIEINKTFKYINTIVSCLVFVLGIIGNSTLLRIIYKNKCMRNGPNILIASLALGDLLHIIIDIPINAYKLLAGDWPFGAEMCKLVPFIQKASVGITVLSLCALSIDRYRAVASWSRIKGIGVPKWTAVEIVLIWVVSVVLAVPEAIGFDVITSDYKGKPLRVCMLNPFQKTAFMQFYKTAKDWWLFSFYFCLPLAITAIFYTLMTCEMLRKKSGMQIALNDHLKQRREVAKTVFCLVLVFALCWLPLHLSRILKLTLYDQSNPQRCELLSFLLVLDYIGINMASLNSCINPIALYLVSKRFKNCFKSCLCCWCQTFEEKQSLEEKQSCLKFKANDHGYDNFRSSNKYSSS

[7] = Half life period was evaluated in rat; 0.5-1.0; type: ADME, organism-based; settings: in vivo
Endothelin-1 receptor [8] = molecular target: T2, Endothelin-1 receptor (Rattus norvegicus, UniProt P26684); assay: Binding affinity towards Endothelin A receptor
T2 sequence (P26684 whole entry): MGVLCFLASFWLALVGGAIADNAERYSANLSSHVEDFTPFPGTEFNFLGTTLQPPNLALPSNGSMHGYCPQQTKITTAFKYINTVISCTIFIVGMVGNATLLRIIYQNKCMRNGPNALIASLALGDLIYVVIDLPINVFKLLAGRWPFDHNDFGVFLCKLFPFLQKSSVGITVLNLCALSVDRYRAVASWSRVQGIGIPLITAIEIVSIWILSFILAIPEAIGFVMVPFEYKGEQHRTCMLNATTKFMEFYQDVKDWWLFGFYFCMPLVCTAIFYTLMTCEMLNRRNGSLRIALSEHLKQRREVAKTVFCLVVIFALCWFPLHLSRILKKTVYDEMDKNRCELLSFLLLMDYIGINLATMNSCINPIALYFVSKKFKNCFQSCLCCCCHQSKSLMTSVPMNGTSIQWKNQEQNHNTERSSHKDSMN

[9] = Maximal plasma concentration in rat after oral administration at 50 mg/kg; type: ADME, organism-based; design: dose 50 mg/kg, route oral
Method in brief: as §1

[10] = molecular target: T3, Endothelin-1 receptor (Rattus norvegicus) (UniProt P26684); assay: Selectivity towards endothelin A receptor in rat.
T3 sequence (whole entry): T2 sequence (P26684 whole entry)

[11] = Compound was evaluated for oral bioavailability in rats; settings: rat, in vivo

| Structure (SMILES) | Selectivity [1] | IC50 (Endothelin-1 receptor [2]) [nM] | Cmax [3] [ng/mL] | half-life [4] [h] | AUC [5] [ng·h/mL] | also measured |
| --- | --- | --- | --- | --- | --- | --- |
| Cc1cc(C)c(NC(=O)c2sccc2S(=O)(=O)Nc2onc(C)c2Cl)c(C(=O)O)c1 | 600 | 2.62 |  |  |  |  |
| Cc1cc(C)c(NC(=O)c2sccc2S(=O)(=O)Nc2onc(C)c2Cl)c(C)c1C#N |  |  | 17300 |  |  |  |
| Cc1cc(C)c(NC(=O)c2sccc2S(=O)(=O)Nc2onc(C)c2Cl)c(Cl)c1 | 166000 | 0.09 | 47500 | 2.6 | 172000 |  |
| CC(=O)OCc1c(C)cc(C)c(NC(=O)c2sccc2S(=O)(=O)Nc2onc(C)c2Cl)c1C |  |  | 3800 |  |  |  |
| Cc1cc(C)c(NC(=O)c2sccc2S(=O)(=O)Nc2onc(C)c2C)c(C#N)c1C | 328000 | 0.08 | 85800 | 5.3 | 667000 |  |
| CCCS(=O)(=O)c1cc(C)cc(C)c1NC(=O)c1sccc1S(=O)(=O)Nc1onc(C)c1Cl | 6100 | 0.06 | 2900 | 1.3 | 5900 |  |
| CC(C)C[C@@H]1NC(=O)[C@@H](c2cccs2)NC(=O)[C@H](CC(=O)[O-])NC(=O)[C@H](CC(=O)N2CCN(c3ccccc3)CC2)NC(=O)[C@@H](CC(=O)[O-])NC(=O)[C@@H](Cc2c[nH]c3ccccc23)NC1=O.[Na+].[Na+] (cyclo(D(Piperazinyl(4-Ph))D[dGly(2-thienyl)]L[dW][dD])) |  |  |  |  |  | Selectivity [6]: 540; half-life [7]: 1 h |
| CC(=O)c1c(C)c(C)cc(C)c1NC(=O)c1sccc1S(=O)(=O)Nc1onc(C)c1Cl | 1.18e+06 | 0.02 | 10800 | 1.68 | 53800 |  |
| CC(C)C[C@@H]1NC(=O)[C@@H](C(C)C)NC(=O)[C@@H]2CCCN2C(=O)[C@@H](CC(=O)O)NC(=O)[C@@H](Cc2c[nH]c3ccccc23)NC1=O [BQ-123] (cyclo(L[dW][dD]P[dV])) |  | 22 |  |  |  | Selectivity [6]: 818 |
| Cc1cc(C)c(NC(=O)c2sccc2S(=O)(=O)Nc2onc(C)c2Cl)c(C)c1CO |  |  | 2400 |  |  |  |
| COc1cc(OC)nc(O[C@H](C(=O)O)C(OC)(c2ccccc2)c2ccccc2)n1 |  |  |  |  |  | Selectivity [6]: 60; Ki (Endothelin-1 receptor [8]): 6 nM |
| CCC(=O)c1c(C)c(C)cc(C)c1NC(=O)c1sccc1S(=O)(=O)Nc1onc(C)c1Cl | 216000 | 0.03 | 13000 | 1.47 | 24300 |  |
| Cc1cc(C)c(NC(=O)c2sccc2S(=O)(=O)Nc2onc(C)c2Cl)c(C(=O)c2ccccc2)c1 | 46000 | 0.39 | 33400 | 3.95 | 141000 |  |
| Cc1cc(C)c(NC(=O)c2sccc2S(=O)(=O)Nc2onc(C)c2Cl)c(C)c1 | 7000 | 0.15 |  |  |  |  |
| Cc1cc(C)c(NC(=O)c2sccc2S(=O)(=O)Nc2onc(C)c2Cl)c(C(=O)C2CC2)c1 | 331000 | 0.03 | 53400 | 5.4 | 365000 |  |
| Cc1cc(C)c(NC(=O)c2sccc2S(=O)(=O)Nc2onc(C)c2Cl)c(S(C)(=O)=O)c1 | 325000 | 0.03 |  | 1.7 | 28200 | Cmax [9]: 10300 ng/mL |
| Cc1cc(C)c(NC(=O)c2sccc2S(=O)(=O)Nc2onc(C)c2Cl)c(-c2ncco2)c1 | 119000 | 0.08 | 66000 | 5.3 | 362000 |  |
| Cc1cc(C)c(OC2CC2)c(C)c1NC(=O)c1sccc1S(=O)(=O)Nc1onc(C)c1Cl |  |  | 6100 |  |  |  |
| CCCc1c(O)c(C(C)=O)cc(C(C)=O)c1NC(=O)c1sccc1S(=O)(=O)Nc1onc(C)c1Cl |  | 12.4 |  |  |  | Selectivity [10]: 1000 |

| Structure (SMILES) | Selectivity [1] | IC50 (Endothelin-1 receptor [2]) [nM] | Cmax [3] [ng/mL] | half-life [4] [h] | AUC [5] [ng·h/mL] | also measured |
| --- | --- | --- | --- | --- | --- | --- |
| Cc1cc(C)c(S(N)(=O)=O)c(C)c1NC(=O)c1sccc1S(=O)(=O)Nc1onc(C)c1Cl |  |  | 2900 |  |  |  |
| Cc1cc(C)c(NC(=O)c2sccc2S(=O)(=O)Nc2onc(C)c2Cl)c(C(=O)N(C)C)c1 | 12300 | 0.07 | 10900 | 1.19 | 27200 |  |
| Cc1cc(C)c(NC(=O)c2sccc2S(=O)(=O)Nc2onc(C)c2Cl)c(C(=O)C(C)C)c1 |  | 0.11 | 59200 |  |  | Selectivity [10]: 144000 |
| Cc1cc(-c2ncco2)cc(C)c1NC(=O)c1sccc1S(=O)(=O)Nc1onc(C)c1Cl | 1900 | 1.27 |  |  |  |  |
| CCC(=O)c1cc(C)cc(C)c1NC(=O)c1sccc1S(=O)(=O)Nc1onc(C)c1Cl | 214000 | 0.06 |  |  |  |  |
| Cc1cc(C)c(NC(=O)c2sccc2S(=O)(=O)Nc2onc(C)c2Cl)c(C(=O)N(C)CC(C)(C)C)c1 | 15900 | 0.68 |  |  |  |  |
| COc1c(C)cc(C)c(NC(=O)c2sccc2S(=O)(=O)Nc2onc(C)c2Cl)c1C |  |  | 4000 |  |  |  |
| Cc1cc(C)c(NC(=O)c2sccc2S(=O)(=O)Nc2onc(C)c2Cl)c(C#N)c1C | 608000 | 0.05 | 45700 | 5.11 | 373000 |  |
| CCCCc1ccc2c(n1)[C@@H](c1ccc(OC)cc1C[C@H](C)C(=O)O)[C@H](C(=O)O)[C@H]2c1ccc2c(c1)OCO2 |  |  |  |  |  | Selectivity [6]: 3; Ki (Endothelin-1 receptor [8]): 0.034 nM; bioavailability [11]: 40% |
| CC(=O)c1cc(C)cc(C)c1NC(=O)c1sc(C)cc1S(=O)(=O)Nc1onc(C)c1Cl | 4500 | 0.21 | 68900 | 2.7 | 327000 | bioavailability [11]: 49% |
| Cc1cc(C)c(NC(=O)c2sccc2S(=O)(=O)Nc2onc(C)c2Cl)c(C(=O)C2CCCCC2)c1 | 13000 | 1.37 |  |  |  |  |
| Cc1cc(C)c(NC(=O)c2sccc2S(=O)(=O)Nc2onc(C)c2Cl)c(-c2ccccc2)c1 | 1900 | 1.47 |  |  |  |  |
| Cc1cc(C)c(N(C)C)c(C)c1NC(=O)c1sccc1S(=O)(=O)Nc1onc(C)c1Cl |  |  | 3200 |  |  |  |
| Cc1cc(C)c(NS(C)(=O)=O)c(C)c1NC(=O)c1sccc1S(=O)(=O)Nc1onc(C)c1Cl |  |  | 2800 |  |  |  |
| C/C(=N\O)c1cc(C)cc(C)c1NC(=O)c1sccc1S(=O)(=O)Nc1onc(C)c1Cl | 24500 | 0.02 | 6920 | 5.2 | 39500 |  |
| Cc1cc(C)c(NC(=O)c2sccc2S(=O)(=O)Nc2onc(C)c2Cl)c(S(=O)(=O)C(C)C)c1 | 8800 | 0.05 |  |  |  |  |
| CCCCN(CCCC)C(=O)CN1C[C@H](c2ccc3c(c2)OCO3)[C@@H](C(=O)O)[C@@H]1c1ccc(OC)cc1 |  |  |  |  |  | bioavailability [11]: 60% |
| CO/N=C(\C)c1cc(C)cc(C)c1NC(=O)c1sccc1S(=O)(=O)Nc1onc(C)c1Cl | 56000 | 0.04 | 13800 | 1.2 | 33500 |  |
